Experimental data reported in ChEMBL document CHEMBL2016531, “Identification of NAE Inhibitors Exhibiting Potent Activity in Leukemia Cells: Exploring the Structural Determinants of NAE Specificity” (ACS Med Chem Lett, 2011).
The source made the active and inactive calls. The calls are words filed in the database; no cut-off is given here.

Experiments:
[1] = molecular target: T1, NEDD8-activating enzyme E1 catalytic subunit (Homo sapiens) (UniProt Q8TBC4); assay: Inhibition of UBA3-mediated NEDD8 activation at […] after 1.5 hrs by Western blot analysis
T1 sequence (whole entry): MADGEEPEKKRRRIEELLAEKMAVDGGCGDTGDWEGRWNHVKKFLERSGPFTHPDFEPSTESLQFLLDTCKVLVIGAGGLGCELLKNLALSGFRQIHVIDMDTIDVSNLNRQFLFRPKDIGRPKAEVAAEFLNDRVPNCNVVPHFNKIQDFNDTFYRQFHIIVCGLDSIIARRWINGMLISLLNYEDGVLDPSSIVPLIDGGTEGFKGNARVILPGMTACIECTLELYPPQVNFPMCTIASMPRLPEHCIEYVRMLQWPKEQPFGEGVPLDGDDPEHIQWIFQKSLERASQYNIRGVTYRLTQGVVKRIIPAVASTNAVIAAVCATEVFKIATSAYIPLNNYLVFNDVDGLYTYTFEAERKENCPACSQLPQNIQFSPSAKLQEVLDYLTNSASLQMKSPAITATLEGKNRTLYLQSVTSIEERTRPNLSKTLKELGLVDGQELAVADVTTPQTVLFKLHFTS

[2] = molecular target: SUMO-activating enzyme (Homo sapiens) (UniProt Q9UBE0+Q9UBT2); assay: Inhibition of human recombinant SAE1/2 assessed as inhibition of SUMO1-UbcH9 complex formation at 0.001 to 10 uM after 1.5 hrs by Western blot analysis; assay type: protein-complex assay
In short: (§1)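 Cell-free gel assay. Purified human recombinant E1 incubated with its matching Ub/Ubl and E2 in 50 mM HEPES pH 7.4, 5 mM MgCl2, 1–20 μM ATP. Inhibitor at 0, 0.001, 0.01, 0.1, 1 or 10 μM, 1.5 h at room temperature. Products resolved by SDS-PAGE, immunoblotted and detected by ECL; densitometry used for semiquantitation.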

[3] = test system: K562; assay: Antiproliferative activity against human K562 cells after 72 hrs by CellTiter-Glo assay; assay type: functional, cell-based; conditions: K562, 72 h
In short: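 K562 leukemia cells exposed to increasing concentrations for 72 h; growth and viability read by CellTiter-Glo luminescence.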

[4] = organism: Homo sapiens; assay: Inhibition of human recombinant UAE assessed as inhibition of UbcH6-Ub complex formation at 0.001 to 10 uM after 1.5 hrs by Western blot analysis; in short: as §1
[5] = organism: Homo sapiens; assay: Inhibition of human recombinant NAE assessed as inhibition of NEDD8-UbcH12 complex formation at 0.001 to 10 uM after 1.5 hrs by Western blot analysis; in short: as §1
[6] = molecular target: T2, NEDD8-activating enzyme E1 regulatory subunit (Homo sapiens) (UniProt Q13564); assay: Inhibition of APPBP1-mediated NEDD8 activation at […] after 1.5 hrs by Western blot analysis
T2 sequence (whole entry): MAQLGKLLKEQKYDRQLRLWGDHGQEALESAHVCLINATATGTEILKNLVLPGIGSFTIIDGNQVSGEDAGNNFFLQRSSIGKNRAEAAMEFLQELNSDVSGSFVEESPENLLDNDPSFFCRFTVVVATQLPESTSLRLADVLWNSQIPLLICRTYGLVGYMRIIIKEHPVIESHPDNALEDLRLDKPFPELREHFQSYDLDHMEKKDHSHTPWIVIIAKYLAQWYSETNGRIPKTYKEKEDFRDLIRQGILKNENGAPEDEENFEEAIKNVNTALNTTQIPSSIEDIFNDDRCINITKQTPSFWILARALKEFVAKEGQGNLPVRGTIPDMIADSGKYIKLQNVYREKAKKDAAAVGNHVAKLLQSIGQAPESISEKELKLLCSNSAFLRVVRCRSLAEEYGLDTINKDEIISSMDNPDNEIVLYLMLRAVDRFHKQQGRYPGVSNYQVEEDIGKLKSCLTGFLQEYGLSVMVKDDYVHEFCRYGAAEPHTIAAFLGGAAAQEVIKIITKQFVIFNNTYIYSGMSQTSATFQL

[7] = molecular target: Ubiquitin-like modifier-activating enzyme 5 (Homo sapiens) (UniProt Q9GZZ9); assay: Inhibition of human recombinant UBA5 assessed as inhibition of […]-UFM1 complex formation at 10 uM after 1.5 hrs by Western blot analysis; in short: as §1
Chain of Ubiquitin-like modifier-activating enzyme 5 (Homo sapiens) (Q9GZZ9 whole entry): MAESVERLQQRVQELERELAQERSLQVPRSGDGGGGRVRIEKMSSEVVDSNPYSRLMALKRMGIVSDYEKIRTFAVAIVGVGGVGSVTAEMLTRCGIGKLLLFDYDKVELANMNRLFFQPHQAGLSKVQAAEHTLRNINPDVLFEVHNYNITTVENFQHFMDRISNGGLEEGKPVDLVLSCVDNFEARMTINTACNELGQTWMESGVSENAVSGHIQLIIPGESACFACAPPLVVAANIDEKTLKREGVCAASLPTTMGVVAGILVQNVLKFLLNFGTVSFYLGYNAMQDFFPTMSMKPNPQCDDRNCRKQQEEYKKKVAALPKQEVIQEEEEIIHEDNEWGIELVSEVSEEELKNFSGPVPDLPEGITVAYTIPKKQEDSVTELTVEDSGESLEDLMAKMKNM

Compound: NS(=O)(=O)OC[C@H]1O[C@@H](n2cnc3c(N[C@H]4CCc5ccccc54)ncnc32)[C@H](O)[C@@H]1O
- inhibition [1]: Active
- inhibition [2]: Active
- EC50 [3]: 125 nM
- inhibition [4]: Active
- inhibition [5]: Active
- inhibition [6]: Active
- inhibition [7]: inactive
